In ChEMBL document CHEMBL1177728, “Discovery and optimization of boronic acid based inhibitors of autotaxin” (J Med Chem, 2010):

Molecular target: Autotaxin (Homo sapiens, UniProt Q13822)
Experiment: Inhibition of 6x-histidine-tagged human recombinant ATX expressed in HEK293 cells assessed as lysophosphatidulcholine release at 5 uM
Assay type: cell-based
Outline: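 LPC (18:1) choline release: ATX (~40 nM) secreted by transfected HEK293 cells into serum-free medium, TALON-purified, in 50 mM Tris-HCl pH 7.4 with 0.01% Triton X-100. Substrate added as 80 μM LPC with 10 mM MgCl2 and CaCl2, 3 h at 37 C. Choline read at 405 nm by choline oxidase/HRP/ABTS with compound-absorbance correction. IC50 over 10 concentrations (0.01–30 μM); inhibition at 5 μM final.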

Compound | inhibition [%]
COc1cc(/C=C2\SC(=O)N(Cc3ccc(C(=O)O)cc3[N+](=O)[O-])C2=O)ccc1OCc1ccc(C(=O)O)cc1 | 31
COc1cc(/C=C2\SC(=O)N(Cc3cccc(Cl)c3)C2=O)ccc1OCc1ccc(C(=O)O)cc1 | 29
COc1cc(/C=C2\SC(=O)N(Cc3ccc(CC(=O)O)cc3)C2=O)ccc1OCc1ccc(C(=O)O)cc1 | 42
COc1cc(/C=C2\SC(=O)N(Cc3cccc(Br)c3)C2=O)ccc1OCc1ccc(C(=O)O)cc1 | 26
COc1cccc(CN2C(=O)S/C(=C\c3ccc(OCc4ccc(C(=O)O)cc4)c(OC)c3)C2=O)c1 | 20
COC(=O)c1cccc(CN2C(=O)S/C(=C\c3ccc(OCc4ccc(C(=O)O)cc4)c(OC)c3)C2=O)c1 | 30
C=CCN1C(=O)S/C(=C\c2ccc(OCc3ccc(C(=O)O)cc3)c(OC)c2)C1=O | 19
COc1cc(/C=C2\SC(=O)N(Cc3cccc4ccccc34)C2=O)ccc1OCc1ccc(C(=O)O)cc1 | 13
COc1cc(/C=C2\SC(=O)N(CCN3C(=O)c4ccccc4C3=O)C2=O)ccc1OCc1ccc(C(=O)O)cc1 | 0
COc1cc(/C=C2\SC(=O)N(Cc3ccc(F)cc3C(F)(F)F)C2=O)ccc1OCc1ccc(C(=O)O)cc1 | 13
COc1cc(/C=C2\SC(=O)N(Cc3ccccn3)C2=O)ccc1OCc1ccc(C(=O)O)cc1 | 10
CCCCCN1C(=O)S/C(=C\c2ccc(OCc3ccc(C(=O)O)cc3)c(OC)c2)C1=O | 15
COc1cc(/C=C2\SC(=O)N(Cc3cccnc3)C2=O)ccc1OCc1ccc(C(=O)O)cc1 | 17
COc1cc(/C=C2\SC(=O)N(Cc3cccc(C(F)(F)F)c3)C2=O)ccc1OCc1ccc(C(=O)O)cc1 | 46
COc1cc(/C=C2\SC(=O)N(C(c3ccccc3)c3ccccc3)C2=O)ccc1OCc1ccc(C(=O)O)cc1 | 4
COc1cc(/C=C2\SC(=O)N(Cc3cccc([N+](=O)[O-])c3)C2=O)ccc1OCc1ccc(C(=O)O)cc1 | 48
COc1cc(/C=C2\SC(=O)N(Cc3ccc(C#N)cc3)C2=O)ccc1OCc1ccc(C(=O)O)cc1 | 21

Compound | inhibition [%]
COc1cc(/C=C2\SC(=O)N(Cc3ccccc3[N+](=O)[O-])C2=O)ccc1OCc1ccc(C(=O)O)cc1 | 38
COc1ccc(CN2C(=O)S/C(=C\c3ccc(OCc4ccc(C(=O)O)cc4)c(OC)c3)C2=O)cc1 | 11
COc1cc(/C=C2\SC(=O)N(Cc3ccccc3F)C2=O)ccc1OCc1ccc(C(=O)O)cc1 | 41
COc1cc(/C=C2\SC(=O)N(Cc3ccc(C)cc3)C2=O)ccc1OCc1ccc(C(=O)O)cc1 | 11
COc1cc(/C=C2\SC(=O)N(Cc3ccccc3C(F)(F)F)C2=O)ccc1OCc1ccc(C(=O)O)cc1 | 28
COc1cc(/C=C2\SC(=O)N(Cc3ccc(F)cc3Br)C2=O)ccc1OCc1ccc(C(=O)O)cc1 | 51
COc1cc(/C=C2\SC(=O)N(CC(=O)c3ccc(Cl)cc3)C2=O)ccc1OCc1ccc(C(=O)O)cc1 | 35
COc1cc(/C=C2\SC(=O)N(CC(=O)c3ccc([N+](=O)[O-])cc3)C2=O)ccc1OCc1ccc(C(=O)O)cc1 | 17
COc1cc(/C=C2\SC(=O)N(Cc3ccc(C(=O)O)cc3)C2=O)ccc1OCc1ccc(C(=O)O)cc1 | 49
COc1cc(/C=C2/SC(=O)N(Cc3c(F)c(F)c(F)c(F)c3F)C2=O)ccc1OCc1ccc(C(=O)O)cc1 | 10
COc1cc(/C=C2/SC(=O)N(Cc3c(Cl)cccc3Cl)C2=O)ccc1OCc1ccc(C(=O)O)cc1 | 38
COc1cc(/C=C2\SC(=O)N(Cc3ccc(Cl)cc3)C2=O)ccc1OCc1ccc(C(=O)O)cc1 | 57
O=C1S/C(=C\c2ccc(OCc3ccc(B(O)O)cc3)cc2)C(=O)N1Cc1ccc(F)cc1 | 99
COc1cc(/C=C2\SC(=O)N(C(C)c3ccccc3)C2=O)ccc1OCc1ccc(C(=O)O)cc1 (stereo not drawn) | 5
COC(=O)c1ccc(CN2C(=O)S/C(=C\c3ccc(OCc4ccc(C(=O)O)cc4)c(OC)c3)C2=O)cc1 | 31
COc1cc(/C=C2\SC(=O)N(Cc3ccncc3)C2=O)ccc1OCc1ccc(C(=O)O)cc1 | 13
